Peptide text beside a SMILES is read from it. * marks the point of attachment. Cbz = O=C(OCc1ccccc1)*

Our source for the cellular protein breakdown values is PMC7341950 (Nature chemistry, 2019).

This test concerns HeLa cells. Kind of test: Radiolabel pulse-chase of cellular protein breakdown. Format: cell-based, human. The settings on record: 35S-Met/35S-Cys label, 4 hr chase. The procedure, abridged:
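Cellular proteins were metabolically labeled with ³⁵S-Met and ³⁵S-Cys, then chased in unlabeled ("cold") medium. During the chase, cells were left untreated or given DMSO, test compound, or the proteasome inhibitor MG132 as a reference. Compounds were tested at more than one concentration to follow degradation across doses. Bars show mean values.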

For the compound `CC(C)C[C@@H](C=O)NC(=O)[C@H](CC(C)C)NC(=O)[C@H](CC(C)C)NC(=O)OCc1ccccc1` [MG132] (Cbz-Leu-Leu-Leu-aldehyde), the cellular protein breakdown entry was “inhibit”.
